The list is a sample of the results.
Apaf1 activ = activators of human Apaf-1 apoptosome. Apaf-1 apoptosome caspase-3 activation, DEVD-Rh110 fluorescence; hits give low values. activity change, negative = activation, % at 20 µM. hit rate 0.31% among 330,000. AID 489031;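 active = activity change at or below -40% at 20 µM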
Target sequence (O14727 whole entry, looked up): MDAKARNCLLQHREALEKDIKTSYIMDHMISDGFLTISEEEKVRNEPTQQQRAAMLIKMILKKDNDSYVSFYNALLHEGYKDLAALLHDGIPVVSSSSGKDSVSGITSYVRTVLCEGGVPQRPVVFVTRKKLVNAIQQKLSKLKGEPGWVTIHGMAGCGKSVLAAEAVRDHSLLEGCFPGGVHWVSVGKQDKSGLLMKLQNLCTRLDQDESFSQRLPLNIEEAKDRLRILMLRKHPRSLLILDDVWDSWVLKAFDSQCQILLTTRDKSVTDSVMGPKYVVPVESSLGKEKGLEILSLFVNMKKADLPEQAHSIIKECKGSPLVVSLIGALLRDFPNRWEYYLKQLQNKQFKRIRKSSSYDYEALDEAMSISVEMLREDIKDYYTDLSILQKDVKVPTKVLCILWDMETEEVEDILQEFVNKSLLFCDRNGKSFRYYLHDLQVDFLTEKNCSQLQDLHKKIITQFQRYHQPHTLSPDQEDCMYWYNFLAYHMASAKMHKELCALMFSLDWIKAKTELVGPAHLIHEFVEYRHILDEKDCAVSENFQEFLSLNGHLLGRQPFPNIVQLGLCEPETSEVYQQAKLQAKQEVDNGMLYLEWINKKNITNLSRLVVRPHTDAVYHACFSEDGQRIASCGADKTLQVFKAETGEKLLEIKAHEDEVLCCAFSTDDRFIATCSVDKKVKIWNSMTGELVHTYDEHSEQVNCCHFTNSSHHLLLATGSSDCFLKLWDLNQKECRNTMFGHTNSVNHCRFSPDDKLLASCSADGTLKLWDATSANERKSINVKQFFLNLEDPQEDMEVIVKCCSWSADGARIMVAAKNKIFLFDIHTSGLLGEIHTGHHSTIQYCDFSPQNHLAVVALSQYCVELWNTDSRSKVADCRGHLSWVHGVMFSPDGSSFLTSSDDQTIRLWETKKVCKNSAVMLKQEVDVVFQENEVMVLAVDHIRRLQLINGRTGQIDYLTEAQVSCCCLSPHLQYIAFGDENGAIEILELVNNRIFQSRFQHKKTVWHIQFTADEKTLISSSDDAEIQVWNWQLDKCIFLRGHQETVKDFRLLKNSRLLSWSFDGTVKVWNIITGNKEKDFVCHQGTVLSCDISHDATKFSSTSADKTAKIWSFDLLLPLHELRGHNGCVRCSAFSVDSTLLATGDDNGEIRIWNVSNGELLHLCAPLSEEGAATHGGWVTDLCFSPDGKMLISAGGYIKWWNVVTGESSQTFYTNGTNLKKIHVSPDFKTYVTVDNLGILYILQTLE
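Schedule: 30 min preincubation, 50 min reaction, room temperature / System: biochemical Apaf-1 apoptosome reconstitution / Medium: 20 mM HEPES pH 7.5 with CHAPS, BSA / Evaluation: Caspase-3 cleavage activity downstream of Apaf-1 activation / Detection: Caspase-3-released Rh110 fluorescence, 540 nm emission, 480 nm excitation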
Rh110 act interf = interferes with Rh110 fluorescence, flagging false Apaf-1 activators. shares compounds with Apaf1 activ. 980 tested, under 10 active. fluorescence interference (activity change), % at 20 µM, hits read low. Rh110 fluorescence interference, quenched caspase reaction, Ex480/Em540. AID 504616;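 active = mean activity change at or below -40% when tested at 20 µM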
Apaf-1 act conf2 = Apaf-1 (human) activation, single-dose confirmed | hit rate 5% among 980 | reconstituted apoptosome caspase-3 activity, DEVD-Rh110 fluorescence; hits give low values | shares compounds with Apaf1 activ | activity change, negative = activation, % at 20 µM;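 active = mean activity change at or below -40%, meaning activation of 40% or more, at 20 µM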
Active calls of the source: *; · = no result shown.

SMILES	Apaf1 activ	Rh110 act interf	Apaf-1 act conf2
O=S(=O)(c1ccc(Br)cc1)N1CCN(c2ccc3nnc(-c4ccccc4)n3n2)CC1	40.8	·	·
Cc1ccc(-c2nc3ncccn3c2NC(=O)C2CC2)cc1	-51.8*	-0.5	13.2
CCCCC1=CC2=C(c3ccco3)C(=O)C(C)(OC(=O)c3ccc(OC)cc3)C(=O)C2=CN1C1CC1 (stereo unspecified)	40.1	·	·
CSCCC(NC(=O)c1ccccc1Br)C(=O)N1CCN(C(C)=O)CC1 (stereo unspecified)	48.1	·	·
Cc1cccc(C)c1NC(=O)CSCC(=O)c1ccc(O)c(O)c1	-160.9*	12.8	13.1
CN(C)CCNC(=O)C(=O)NCC1OCCN1S(=O)(=O)c1cc(F)ccc1F (stereo unspecified)	46.5	·	·
Oc1ccc(-c2csc(-c3c[nH]c4ccccc34)n2)c(O)c1	-275.9*	1.4	0.7
CCOC(=O)C1CCCN(C(=O)c2cccc(S(=O)(=O)N(C)c3c(C)n(C)n(-c4ccccc4)c3=O)c2)C1 (stereo unspecified)	49.1	·	·
CCOC(=O)C1CCN(C(=O)Nc2ccc3nc(-c4ccco4)c(-c4ccco4)nc3c2)CC1	69.8	·	·
COc1cc(Cl)c(NC2=CC(=O)C(=O)c3ccccc32)c(OC)c1	91.9	·	·
Cc1onc(-c2ccccc2Cl)c1C(=O)N[C@@H]1C(=O)N2[C@@H]1SC(C)(C)[C@@H]2C(=O)O	-1.6	·	·
c1ccc2c(C[C@@H]3CNCCN3CC3CCCCC3)cccc2c1	43.7	·	·
Oc1cccc2c(NC(=S)Nc3ccc(OC(F)F)cc3)cccc12	65.3	·	·
C=CCn1c(N)c(C(=O)NCC2CCCO2)c2nc3ccccc3nc21 (stereo unspecified)	77.7	·	·
Cc1cc(Br)ccc1OCCCCN1CCC(C)CC1	-57.2*	-3.2	11.3
O=C(COc1ccc(-c2ccccc2)cc1)NNC(=O)Nc1ccc(F)cc1F	-53.7*	3.6	16.5
O=C1N=C(N2CCN(Cc3ccccc3)CC2)S/C1=C/c1cccs1	-408.0*	10.9	20.4
COC(=O)C1=C(C)N(CC2CC2)C(=NCc2cccc(C(F)(F)F)c2)N[C@H]1c1ccccc1	57.1	·	·
Cc1cc(N(CCO)CCO)ccc1N=Nc1cc(F)ccc1F	40.4	·	·
COC(=O)c1ccccc1-c1ccc(C(c2c(C)[nH][nH]c2=O)c2c(C)[nH][nH]c2=O)o1	79.2	·	·
CCOc1ccccc1NC(=O)c1cc(-c2ccccn2)nc2ccccc12	52.8	·	·
NS(=O)(=O)c1ccc(N=Nc2c[nH]c(=O)c(O)c2)cc1	73.5	·	·
O=c1oc2cc(O)ccc2c2oc3cc(O)ccc3c12	-40.8*	14.9	18.1
CCOC(=O)COc1ccc(S(=O)(=O)NCC2CCCO2)cc1 (stereo unspecified)	-185.3*	0.2	8.3
CCc1ccccc1OC[C@@H](O)CN[C@H]1CCCc2ccccc21	46.0	·	·
SMILES	Apaf1 activ	Rh110 act interf	Apaf-1 act conf2
COc1cccc(NC(=O)c2cc(C(=O)Nc3cccc(OC)c3)n(C)n2)c1	41.0	·	·
COc1ccc(CNC(=O)c2c(C)oc3c2C(=O)c2ccccc2C3=O)cc1	67.2	·	·
Cc1ccc(S(=O)(=O)/N=C2\C(=O)c3ccccc3C([O-])=C2n2cc[n+](CCC(C)C)c2)cc1	57.1	·	·
O=C(C[C@H]1C[C@H](C(=O)N2CCCCC2)[C@@]2(CCc3ccccc3)c3[nH]c4cc(-c5ccco5)ccc4c3CCN2C1=O)NCCN1CCOCC1	47.7	·	·
CCOC(=O)N1CCC(Nc2c(-c3ccc(C)c(C)c3)c(=O)c2=O)CC1	-201.7*	10.2	12.4
CC1CCCN(C2=C(NS(=O)(=O)c3ccc(Br)cc3)C(=O)c3ccccc3C2=O)C1 (stereo unspecified)	51.3	·	·
COc1ccc(C(=O)Nc2ccccc2C(=O)NC(Cc2ccc(O)cc2)C(=O)NNC(=O)c2ccccc2Cl)cc1 (stereo unspecified)	-47.6*	3.3	16.5
COc1ccc(/C=N/Nc2cc(C)nc3ccc(Br)cc23)cc1	55.5	·	·
CCCCCCSc1cc(-c2nc3ccc(C)cn3c2NCCCC)ccc1OC	46.2	·	·
Cc1[nH]n(-c2ccccc2)c(=O)c1C(=O)c1ccccc1	61.0	·	·
COc1ccc2[nH]c3c(C)c4ccncc4c(C)c3c2c1	76.4	·	·
OCCN1CCN(CC/C=C2/c3ccccc3Sc3ccc(C(F)(F)F)cc32)CC1	58.5	·	·
CN(C)c1cc(N/N=C\c2ccccc2)nc(N(C)C)n1	94.8	·	·
CC(C)C[C@H](NC(=O)c1nc[nH]c1C(=O)N[C@@H](CCCCN)C(=O)OC(C)(C)C)C(=O)OC(C)(C)C	42.6	·	·
COc1ccc(OCc2cc(C(=O)N3CCSCC3)no2)c(Cl)c1	-153.2*	7.3	12.8
COc1ccc(O)c(C(=O)c2cc(C#N)c(=O)n(-c3c(C)n(C)n(-c4ccccc4)c3=O)c2)c1	-40.3*	4.1	13.3
COc1c(Cl)cc(Cl)cc1C(=O)Nc1ccccc1N1CCN(C(C)=O)CC1	-325.3*	-2.3	11.6
Cc1ccc(Sc2cc(Cl)nc(N)n2)cc1	-386.6*	19.1	8.4
NC1=Nc2cccc3cccc1c23	67.4	·	·
O=C(O)c1cc(O)c2c(c1)[C@@H]([C@H]1c3cc(C(=O)O)cc(O)c3C(=O)c3c(O[C@@H]4O[C@H](CO)[C@@H](O)[C@H](O)[C@H]4O)cccc31)c1cccc(OC3O[C@H](CO)[C@@H](O)[C@H](O)[C@H]3O)c1C2=O (stereo partly specified)	95.4	·	·
CCCCc1c(C)nn(-c2nnc3c4ccccc4n(CC)c3n2)c1C	46.8	·	·
C=CCn1c(N)c(C(=O)Nc2ccccc2)c2nc3ccccc3nc21	67.4	·	·
CC1(C)S/C(=N/N=C/c2ccco2)NC1=O	-61.3*	14.2	17.2
CCCCCCCCCCCCCCCC[N+](C)(C)CC	87.5	·	·
COc1ccccc1C1/C(=C(\O)c2ccc3c(c2)OCCO3)C(=O)C(=O)N1CCCn1ccnc1 (stereo unspecified)	45.0	·	·
SMILES	Apaf1 activ	Rh110 act interf	Apaf-1 act conf2
COc1cc(/C=C2\C(=O)N(CCC#N)N=C2C)ccc1OCC(=O)Nc1ccccc1	93.5	·	·
Clc1ccc(-c2cn3nc4c(nc3n2)CCCC4)cc1	65.3	·	·
Cc1cccc(-n2ncc3c2CCCC3NC(=O)CN2CCCC2=O)c1C (stereo unspecified)	-203.0*	4.8	4.1
CCOC(=O)C1(CCOc2ccccc2)CCN(CC(O)CO)CC1 (stereo unspecified)	-53.4*	2.3	12.2
O=C(C[C@H]1C[C@H](C(=O)N2CCOCC2)[C@@]2(CCC3CCCC3)c3[nH]c4cc(-c5ccco5)ccc4c3CCN2C1=O)NCCCn1ccnc1	62.3	·	·
Cc1ccccc1Nc1cc2ccccc2c(=O)[nH]1	95.8	·	·
CN(C)CCCNc1cc(C(C)(C)C)nc2c(-c3ccc(Cl)cc3)cnn12	58.3	·	·
Cn1c(SCc2ccc(F)cc2)nnc1-c1cnccn1	-155.9*	4.1	9.1
COc1ccc(CCNC(=O)COC(=O)c2cccs2)cc1OC	-163.2*	19.3	16.3
COc1cc(/C=N/N=C(N)N)ccc1OCc1ccc(Cl)cc1	40.1	·	·
Cc1ccc(C(=O)NNc2cc(N3CCCC3)nc(N3CCCC3)n2)cc1	97.0	·	·
Cc1ccnc2c1ccc1c(C)ccnc12	44.5	·	·
S=c1[nH]c2cc(Cl)c3cccnc3c2o1	46.2	·	·
Cc1ccc(-n2c(O)c(/C=N/Nc3ccc(S(=O)(=O)N4CCOCC4)cc3[N+](=O)[O-])c3ccccc3c2=O)c(C)c1	50.7	·	·
O=C1Nc2ccccc2Nc2ccc([N+](=O)[O-])cc21	43.0	·	·
